The record followed here is PubChem BioAssay AID1040 (The Scripps Research Institute Molecular Screening Center, 2008).

In all, about 200,000 compounds went through this assay and about 2,000 (1%) were called active. The sample holds actives, similar compounds and a random draw of the others, so the mix is not that of the screen. Values without a mark were called inactive.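 The calls were made as follows: active = inhibition above the campaign mean inhibition of all tested compounds plus 3 SD (cut at about 20% in these data); inactive = the rest.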

The target of this assay is Neuropeptide Y receptor type 1 (Homo sapiens) (UniProt P25929). The assay is described as follows: blockers of human neuropeptide Y Y1 receptor – cell-based, primary screen (AID 1040).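 Also: 0% = DMSO wells given NPY plus isoproterenol and 100% = isoproterenol alone without NPY.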 The note with it: HEK293-CNG Y1 cells, membrane potential fluorescence; at 3.6 µM; hits give high values; NPY at EC95, then isoproterenol. Put shortly: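 Material: HEK293 Y1/CNG channel cell line; also added: NPY (25 nM), isoproterenol (1 µM), Ro 20-1724 (25 µM); doses: one concentration, 3.6 µM, in 0.4% DMSO; schedule: compound incubation 1 h at room temperature, readout 45 min post-stimulation; technique: membrane potential fluorescence; measure: fluorescence ratio normalized to % inhibition between controls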
Neuropeptide Y receptor type 1 (Homo sapiens), sequence (P25929 whole entry, looked up): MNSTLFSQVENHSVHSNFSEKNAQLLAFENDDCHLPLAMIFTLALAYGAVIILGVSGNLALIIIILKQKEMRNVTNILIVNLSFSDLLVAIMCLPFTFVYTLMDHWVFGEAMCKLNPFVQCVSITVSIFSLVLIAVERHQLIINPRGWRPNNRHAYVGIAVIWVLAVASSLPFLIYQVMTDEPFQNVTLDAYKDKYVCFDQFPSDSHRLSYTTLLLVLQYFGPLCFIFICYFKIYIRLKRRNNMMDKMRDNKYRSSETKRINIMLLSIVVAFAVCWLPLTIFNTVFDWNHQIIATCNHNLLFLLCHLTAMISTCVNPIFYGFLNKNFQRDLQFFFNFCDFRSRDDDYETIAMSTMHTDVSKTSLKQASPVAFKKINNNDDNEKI
What is called inhibition is the change of the read-out against control, counted positive when it falls. For `CN(C)CCCO/N=C(\c1ccccc1)c1ccncc1`, the inhibition was -1.1%.

In the case of `O=C1Nc2cc(Cl)c(Cl)cc2N(O)N1c1ccccc1Cl`, the inhibition was 1.81%.

Regarding `Cc1ccc(C)c2[nH]c(=O)c(CCNC(=O)c3cccs3)cc12`, the inhibition was 1.69%.

`COc1ccc(C(c2nnnn2C2CCCCC2)N2CCN(c3ccccc3F)CC2)cc1` (stereo unspecified): the inhibition is 23.3% (active).

In the case of `Cc1ccc(-n2nc3cc(Cl)c(NC(=O)c4ccco4)cc3n2)cc1`, the inhibition is -10%.

Regarding `Cc1ccc(S(=O)(=O)NC(C(=O)N2CCOCCOCCOCCOCC2)c2ccccc2)cc1` (stereo unspecified), the inhibition is 5.72%.

As to `COc1cc(OC)nc(S(C)(=O)=O)n1`, the inhibition is -1.87%.

With `CCOc1ccccc1Nc1ccc(C(=O)O)cc1[N+](=O)[O-]`, the inhibition was 3.86%.

Consider `COc1ccc(-c2cc(-c3ccc(N)cc3)nc(N)c2C#N)cc1OC`, for which the inhibition is 7.06%.

In the case of `COCCCNC(=S)N1CCCC(c2nc3cc(C)c(C)cc3[nH]2)C1` (stereo unspecified), the inhibition was -0.11%.

For `Cc1nc(-c2ccccc2)cn2c1nc1ccccc12`, the inhibition was 5.56%.

With `CC(=O)c1c(C)[nH]c(C(=O)COC(=O)c2cccc(S(=O)(=O)N(C)c3ccccc3)c2)c1C`, the inhibition is 2.37%.

Take `O=[N+]([O-])c1cccc(C2=NCCS2)c1`: the inhibition was 2.43%.

As for `COc1ccccc1N(C(=O)Cn1nnc2ccccc21)C(C(=O)NCc1ccco1)c1ccc(C)o1` (stereo unspecified), the inhibition was 21.5% (active).

As for `Cc1ccc(-c2nnc(SCC(=O)N/N=C/c3cccs3)n2-c2ccc(C)cc2)cc1`, the inhibition was 0.85%.

In the case of `Nc1nonc1-c1nc2ccccc2n1Cc1ccc(F)cc1`, the inhibition is 33.9% (active).

Consider `CCCCCOC(=O)c1ccc(N2C(=O)C3C4C=CC(C4)C3C2=O)cc1` (stereo unspecified), for which the inhibition was -0.77%.

Consider `CC(Oc1ccc(Br)cc1Br)C(=O)NC1CCCC1` (stereo unspecified), for which the inhibition is 7.12%.

With `CC(Oc1ccc(Cl)cc1)C(=O)OCC(=O)Nc1ncc(Cl)cc1Cl` (stereo unspecified), the inhibition is 2.64%.

Take `c1ccc(-c2[nH]ncc2-c2nc3ccccc3[nH]2)cc1`: the inhibition is -3.83%.

Turning to `COc1ccc(Sc2nc(-c3ccccc3)ncc2OC)cc1`, the inhibition was 3.64%.

`Cc1ccc2nc(-c3ccc(NC(=O)CN(C)S(=O)(=O)c4ccccc4)cc3)sc2c1`: the inhibition is -3.73%.

Regarding `CCCOc1ccc(C(=O)C(CCC(CNCC)C(=O)c2ccc(OCCC)cc2)CNCC)cc1` (stereo unspecified), the inhibition was 41.9% (active).

On to `COc1ccc(F)cc1C(=O)C1CCCN(C(=O)CCc2ccccn2)C1` (stereo unspecified), for which the inhibition is 6.35%.

On to `COc1ccc(C(=O)NN2C(=O)C3C(c4ccccc4)C=CC(c4ccccc4)C3C2=O)cc1` (stereo unspecified), for which the inhibition was 11.3%.

As for `Cc1ccsc1C(=O)N/N=C/c1ccc([N+](=O)[O-])cc1`, the inhibition was 2.54%.

`O=c1[nH]c2ccccc2s1`: the inhibition was 1.2%.

On to `CCC(=O)c1c[nH]c(C(=O)NCC2CCCO2)c1` (stereo unspecified), for which the inhibition was 55.6% (active).

`N=c1c2c(-c3ccccc3)c(-c3ccccc3)oc2ncn1Cc1ccco1`: the inhibition is 25.5% (active).

On to `COc1ccccc1CNC(=O)C1CCN(c2nc3ccccc3o2)CC1`, for which the inhibition is -3.62%.

In the case of `Cc1ccc(COc2ccc(/C=N/NC(=O)CN3CCCCC3)cc2)cc1`, the inhibition was 16.6%.

With `O=C(c1cccc(C(=O)N2CCc3ccccc32)n1)N1CCc2ccccc21`, the inhibition was 10.5%.

With `O=C(CN1CCCCC1)Nc1ccccc1Cl`, the inhibition was -2.44%.

Consider `CCOC(=O)c1cccnc1NC(=O)c1ccncc1`, for which the inhibition was -1.05%.

On to `COC(=O)Cc1ccc(N(Cc2ccccc2F)S(=O)(=O)c2ccc(Br)cc2)cc1`, for which the inhibition is 18.1%.

For `CCOC(=O)c1nn(-c2cccc(C)c2)cc1C(=O)c1ccccc1`, the inhibition is 22% (active).

On to `CC(=O)c1ccc(NC(=O)c2ccc3c(Cl)c4c(nc3c2)CCCC4)cc1`, for which the inhibition was -4.67%.

In the case of `O=C(NCCc1ccc2c(c1)OCCO2)c1cc2ccccc2o1`, the inhibition was 21.4% (active).

Turning to `O=C(NCc1ccncc1)NC12CC3CC(CC(C3)C1)C2`, the inhibition was -6.14%.

As for `CCOP(=O)(OCC)C(Nc1cccc(C)c1)c1ccc(F)cc1` (stereo unspecified), the inhibition was 6.17%.

In the case of `CN(C)CCCCCN(C)Cc1cc2ccccc2o1`, the inhibition was 22.6% (active).

Regarding `Cc1cccc2cc(CN(Cc3cccs3)C(c3nnnn3C3CCCC3)C(C)C)c(=O)[nH]c12` (stereo unspecified), the inhibition was 14.5%.

For `O=S(=O)(O)c1nc2ccccc2n1Cc1ccc(Cl)cc1`, the inhibition was 21.2% (active).

`Cc1ccc2nc(-c3ccc(NC(=O)c4cccnc4)cc3)oc2c1`: the inhibition is -0.59%.

Consider `COC(=O)c1ccc(/C=N/OCC(=O)Nc2cc(F)ccc2F)cc1`, for which the inhibition is 11.1%.

In the case of `Cc1ccsc1C(C(=O)NC1CCCCC1)N(C(=O)Cc1cccs1)C1CC1` (stereo unspecified), the inhibition was 4.38%.

As for `CC(=O)Nc1nc2ccccc2n1Cc1ccc(C)cc1`, the inhibition is 6.94%.

On to `N#Cc1cnn2cc(CCN3CCOCC3)c(-c3ccc(F)cc3)nc12`, for which the inhibition is -1.23%.

For the molecule `COc1ccccc1Nc1ncnc2c1oc1ccccc12`, the inhibition was 21.3% (active).

Turning to `O=S(=O)(Nc1ccc2cn[nH]c2c1)c1ccccc1`, the inhibition was -1.06%.

`c1ccc2[nH]c(-c3nc4ccccc4[nH]3)nc2c1`: the inhibition is 0.38%.

As for `CCCc1[nH]nc2c1C(c1c(C)nn(-c3ccccc3)c1Cl)C(C#N)=C(N)O2` (stereo unspecified), the inhibition is -1.69%.

In the case of `CN(C)S(=O)(=O)c1cccc(NC(=O)COC(=O)c2cc(=O)[nH]c(=O)[nH]2)c1`, the inhibition was 0.75%.

In the case of `O=C(NCc1ccco1)c1nn2cccnc2c1Cl`, the inhibition is 1.08%.

Regarding `COc1ccc2c(c1)C(C)=CC(C)(C)N2C(=O)CNCc1ccc2c(c1)OCO2`, the inhibition is 27.3% (active).

Turning to `COc1cc(NC(=S)N2CCCC(C)C2)cc(OC)c1OC` (stereo unspecified), the inhibition was -1.31%.

Regarding `CCCOC(=O)c1cc2ccccc2oc1=O`, the inhibition was 1.89%.

With `COc1ccc2oc(=O)c(C(=O)N3CCCC3)cc2c1`, the inhibition was 1%.

Turning to `Cc1cccc(C(=O)Nc2ccccc2N2CCN(c3ccc(F)cc3)CC2)c1`, the inhibition is 6.05%.

`CCCCNC(=O)c1onc(CSc2cccc(OC)c2)c1C(=O)O`: the inhibition is 28.4% (active).

For the molecule `COc1ccc(-c2nn(-c3ccccc3)cc2CN2CCCO2)c(F)c1`, the inhibition was 3.17%.
